Screening results from PubChem.
Rpn11 block – inhibitors of human proteasome Rpn11. O00487. human 26S proteasome, Ub4-pepOG fluorescence polarization; 20S core pre-blocked with epoxomicin. inhibition, % at 20 µM. 360,000 compounds, 0.59% hits. AID 588493;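 active means inhibition at 20 µM, scaled to each plate's controls, above about 33%, limit read from the data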
Target sequence (O00487 whole entry, looked up): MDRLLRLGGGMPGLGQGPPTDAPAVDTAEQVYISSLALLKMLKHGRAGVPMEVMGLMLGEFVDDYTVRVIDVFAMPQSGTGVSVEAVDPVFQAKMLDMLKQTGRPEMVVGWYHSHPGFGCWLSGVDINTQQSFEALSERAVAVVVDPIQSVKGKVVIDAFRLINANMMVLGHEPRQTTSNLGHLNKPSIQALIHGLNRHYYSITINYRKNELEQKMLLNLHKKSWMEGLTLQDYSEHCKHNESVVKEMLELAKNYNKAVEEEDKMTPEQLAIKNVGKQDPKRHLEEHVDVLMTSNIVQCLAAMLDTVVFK
UCH37 DUB inh – human UCH37 deubiquitinating enzyme inhibition; Q9Y5K5; inhibition, % (no concentration beside the values); 330,000 compounds, 0.33% hits; purified proteasome/UCH37, Ub-AMC cleavage fluorescence;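 active means mean inhibition over replicate wells above about 20%, limit read from the data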;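 further: 0% = compound-free wells with enzyme and 100% = wells lacking proteasome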
Target sequence (Q9Y5K5 whole entry, looked up): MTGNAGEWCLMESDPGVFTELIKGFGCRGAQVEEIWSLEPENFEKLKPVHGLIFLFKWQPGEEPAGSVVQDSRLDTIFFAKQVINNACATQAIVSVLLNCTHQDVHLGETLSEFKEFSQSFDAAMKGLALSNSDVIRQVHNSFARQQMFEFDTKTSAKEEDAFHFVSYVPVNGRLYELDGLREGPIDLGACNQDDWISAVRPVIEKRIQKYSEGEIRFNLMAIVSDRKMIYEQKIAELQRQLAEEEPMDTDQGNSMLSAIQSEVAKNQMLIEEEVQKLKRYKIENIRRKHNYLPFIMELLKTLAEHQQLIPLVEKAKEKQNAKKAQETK
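Test system – human UCH37 enzyme supplied as purified proteasome complex · Incubation – 30 min preincubation with enzyme, 25 min cleavage at room temperature · Detection – AMC fluorescence from Ub-AMC cleavage, excitation 355 nm, emission 460 nm · Benchmarks – no-proteasome wells (full inhibition) and compound-free wells (no inhibition)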
PLC-gamma1 inh – PLC-gamma1 (human) inhibition, primary screen; P19174; purified PLC-gamma1, fluorogenic substrate, fluorescence; inhibition, % at 12.2 µM; 370,000 compounds, 0.84% hits
PLC-beta3 inh – blocks human PLC-beta3 enzyme activity; 370,000 compounds, 0.18% hits; Purified PLC-beta3, fluorogenic substrate, fluorescence; inhibition, % at 12.2 µM; Q01970; AID 720704; in the data active means inhibition above about 11%;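 further: 0% = median of compound wells on plate and 100% = full blocker control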
PLCg1 ctr – counter-screen for PLC-beta3 inhibitors: inhibitors of human PLC-gamma1 | shares compounds with PLC-gamma1 inh | purified PLC-gamma1, fluorogenic substrate, fluorescence | inhibition, % at 12.3 µM | 3,300 compounds, 3.1% hits | AID 743258
PLCb3 confirm – human PLC-beta3 inhibition, confirmation; shares compounds with PLC-gamma1 inh; purified PLC-beta3, fluorogenic substrate fluorescence; inhibition, % at 12.3 µM; 3,300 compounds, 1% hits; AID 743261; in the data active means inhibition above about 11%
Numbers without * were called inactive; i = inactive; · = no result given. Hits are enriched below; roughly 1.7% of the tested compounds scored in any of these assays. Unless noted, no stated cut-off is given here; in the data, active means inhibition above about 9.5%; inactive means the rest.

SMILES	Rpn11 block	UCH37 DUB inh	PLC-gamma1 inh	PLC-beta3 inh	PLCg1 ctr	PLCb3 confirm
N#CCC(=O)NN=Cc1ccc(Sc2nc3ccccc3s2)o1	·	5	·	·	·	·
O=c1cc(-c2ccccc2Cl)oc2ccc([N+](=O)[O-])c(O)c12	-7	2	2	0	·	·
NCCC(=O)NC[C@H]1O[C@@H](n2cnc3c(N)ncnc32)[C@H](O)[C@@H]1O	-8	-1	2	3	·	·
CC(=O)N1CC(C)Oc2ccc(S(=O)(=O)Nc3ccc(Cl)cn3)cc21 (stereo not drawn)	-9	9	10*	-3	-6	-4
Cn1c(=O)c2nnn(/N=C(\c3ccccc3)C3CC3)c2n(C)c1=O	-6	·	0	2	·	·
CCn1c2ccccc2c2cc(C=NNC(=O)c3cc(O)cc(O)c3)ccc21	·	-194	·	·	·	·
O=C(CSc1ncccn1)NN=Cc1ccc2c(c1)OCO2	·	-1	·	·	·	·
NC(=O)C1=CN([C@@H]2O[C@H](COP(=O)(O)OP(=O)(O)OC[C@H]3O[C@@H](n4cnc5c(N)ncnc54)[C@H](O)[C@@H]3O)[C@@H](O)[C@H]2O)C=CC1	·	·	29*	-11	32*	-18
Cc1ccc(NC(=S)NCCc2ccc(F)cc2)c(C)c1	-2	2	0	1	·	·
CN(CC(=O)Nc1ccccc1Cl)C(=O)CSc1nncs1	-13	4	10*	0	-1	0
CCCCN(CCCC)C(=O)C[n+]1cccc(C=NO)c1	·	0	·	·	·	·
CCN1CCN(CC(=O)NC2CCCC2)C(=O)C1=O	-3	6	13*	7	-4	-4
O=C(NNC(=O)c1csc(-c2cccnc2)n1)c1ccccc1	-4	1	9.6*	-5	-2	1
CCOCCCNC(=O)C(c1ccc(C)cc1)N(Cc1ccc2c(c1)OCO2)C(=O)CNC(C)=O (stereo not drawn)	-2	1	13*	0	-26	-12
CN(C)c1ncnc2c1ncn2[C@H]1CN(CCN2CCOCC2)C[C@@H](CO)O1	-7	·	11*	6	0	0
CC1Cn2c(CCc3ccccc3)nnc2S1 (stereo not drawn)	-5	-1	0	-2	·	·
CC(C)(/C=N/O)N(O)C=C1C=CC(=O)C=C1	-9	·	3	-3	·	·
COc1ccc(C=NNC(=O)c2ccc3c(c2)NC(=O)C(C)(C)O3)cc1OC	·	-151	·	·	·	·
COc1ccc(CSc2nnc(C)n2N)cc1[N+](=O)[O-]	3	2	10*	-3	-4	-2
CN(c1ccc(F)cc1)S(=O)(=O)c1ccc(Cl)c(C(=O)Nc2ccncc2)c1	-4	2	1	-7	·	·
COc1ccc(NC(=O)c2cc(-c3cc(Cl)ccc3OC)n[nH]2)c(OC)c1	3	·	12*	5	-8	-9
C#CCNC(=O)C[C@H]1C[C@@]2(C(=O)OC)C(=C[C@H](C(C)C)O[C@@H]2C2CC2)N(Cc2cccc3ccccc23)C1=O	·	·	9.5*	-1	-7	-2
COc1ccccc1CN1CCC(n2nccc2NC(=O)c2ccccc2Cl)CC1	1	1	11*	1	-2	0
COc1cc(OC)c2cc(C(=O)NN=Cc3ccccc3O)[nH]c2c1	·	-12	·	·	·	·
CN1CCN(C(=O)/C(=C/c2ccc(F)cc2)NC(=O)c2ccccc2)CC1	3	4	-1	-7	·	·
SMILES	Rpn11 block	UCH37 DUB inh	PLC-gamma1 inh	PLC-beta3 inh	PLCg1 ctr	PLCb3 confirm
COc1ccc(Cl)cc1S(=O)(=O)N(C)CC(=O)NCc1ccccn1	4	7	9.6*	-6	-1	1
C/C(C=NNC(=O)c1ccccn1)=C\c1ccco1	·	8	·	·	·	·
O=C(CCn1cnc(-c2ccccc2)c1-c1ccccc1)NN=Cc1ccc(O)cc1	·	3	·	·	·	·
COc1ccc(Cl)cc1NC(=O)c1nnn(CC(=O)Nc2ccc(C)c(C)c2)c1N	-5	-7	9.7*	-5	-19	-18
C/C(C=NN1CCN(Cc2ccccc2)CC1)=C\c1ccccc1	·	1	·	·	·	·
COc1cc(C(=O)NN=Cc2ccc(OC(=O)c3ccccc3Cl)c(OC)c2)ccc1O	·	2	·	·	·	·
CCOCCCNC(=O)C(c1ccc(Cl)cc1)N(Cc1ccc2c(c1)OCO2)C(=O)CNC(C)=O (stereo not drawn)	-4	-1	0	-2	·	·
Cc1cccc(C=Nn2c(-c3ccccn3)n[nH]c2=S)c1	·	-1	·	·	·	·
CCN(CC)c1ccc(C=NNC(=O)c2cccc(S(=O)(=O)Nc3ccccc3OC)c2)cc1	·	-49	·	·	·	·
Nc1c(C(=O)NCc2ccco2)c2nc3ccccc3nc2n1CCc1ccccc1F	33	-237	i	i	·	·
CCOc1ccc(CNC(=S)NN=Cc2cccnc2)cc1	·	3	·	·	·	·
O=C(Cc1cccs1)NCc1cccc(CNC(=O)Cc2cccs2)c1	1	-2	5	3	·	·
Cc1[nH]n(S(=O)(=O)c2ccccc2)c(=O)c1N=Nc1cccc(Cl)c1	5	1	-4	-10	·	·
Cc1cc2ncn(S(=O)(=O)N3CCOCC3)c2cc1C	4	1	6	14*	-2	-2
CN1CC[C@]2(CCN3CCc4c(oc5ccccc45)[C@@H]3C2)N(C)C1=O	-13	1	-34	25*	-15	-14
CCOc1cccc(C(=O)Nc2ccc(NC(=O)c3ccccc3)c(C)c2)c1	-1	2	7	15*	-3	14*
COc1ccc(NC2=NC(=S)N(c3ccccc3C)C23CCCCC3)cc1	10	4	5	2	·	·
Cc1ccc(S(=O)(=O)N2CCCC2C(=O)NC2CCCCC2)cc1 (stereo not drawn)	-1	0	12*	9	-3	-5
COc1ccc(S(=O)(=O)N2CCN(CCOc3ccc(Br)cc3)CC2)cc1OC	-2	·	11*	-12	4	1
O=C1c2cccnc2C(=O)N1c1cccc([N+](=O)[O-])c1	-4	3	16*	0	-2	-3
COc1cccc(Nc2nc(C(N)Cc3ccc(Cl)cc3)cs2)n1 (stereo not drawn)	-11	·	9.5*	2	-3	-2
CCNC(=S)NN=Cc1cccc(OCc2c(F)cccc2Cl)c1	·	6	·	·	·	·
C/C(Cl)=C/Cn1c(SCC(C)C)nc2c1c(=O)[nH]c(=O)n2C	-2	3	4	1	·	·
COc1ccc(/C=N/NC(=S)Nc2ccccc2)cc1COc1ccc(F)cc1	0	·	11*	16*	-11	-10
Cc1ccccc1-c1cc2c(nn1)-c1ccccc1C2=O	-2	14	9	12*	2	1
SMILES	Rpn11 block	UCH37 DUB inh	PLC-gamma1 inh	PLC-beta3 inh	PLCg1 ctr	PLCb3 confirm
COC(=O)c1cn(-c2ccccc2)c(C)c1C(=O)OC	-5	3	7	12*	-1	-2
Fc1ccc(C2=NOC(c3nnc(-c4ccccc4)o3)C2)cc1 (stereo not drawn)	2	2	6	12*	-7	-2
CC(C)(C)OC(=O)N[C@H](C(=O)OC(C)(C)C)c1ccc2c(c1)OCO2	-8	2	10*	4	3	-3
Cc1ccc(NC(=O)Nn2cnnc2)cc1	-6	1	2	-7	·	·
COC(=O)C1(C)NC(c2ccc(O)cc2)C2C(=O)N(c3ccccc3)C(=O)C21 (stereo not drawn)	-5	1	-2	-6	·	·
CC(=NNC(=O)c1cc(Cl)ccc1O)C12CC3CC(CC(C3)C1)C2	·	-92	·	·	·	·
